The source made the active and inactive calls. The calls are words filed in the database; no cut-off is given here.
How the values were obtained:
[1] = Lipophilicity, log kw of compound by RP-HPLC; assay type: physicochemical
How it was run: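 RP-HPLC on a C18 end-capped column at room temperature, with UV detection at 214 nm and uracil as the unretained marker. Capacity factor k = (tr − t0)/t0, from the mean of three measurement sets. log k extrapolated to 100% water (log k = log kw − Sφ) to give log kw.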

[2] = system: Mus musculus; test: Anticonvulsant activity in ip dosed CF1 albino mouse assessed as inhibition of subcutaneous pentylenetetrazole-induced electrical stimulus at 300 mg/kg after 4 hrs; assay type: functional, organism-based; parameters: dose 300 mg/kg
How it was run: (§1)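 Male CF-1 mice injected intraperitoneally at 30, 100 and 300 mg/kg, suspended in 0.5% methylcellulose/water. MES or subcutaneous pentylenetetrazole challenge at 0.5 and 4 h; selected compounds also at 1 or 2 h.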

[3] = system: Mus musculus; test: Anticonvulsant activity in ip dosed CF1 albino mouse assessed as inhibition of maximal electroshock-induced electrical stimulus at 300 mg/kg after 4 hrs; assay type: functional, organism-based; parameters: dose 300 mg/kg; how it was run: as §1
[4] = system: Mus musculus; test: Neurotoxicity in ip dosed CF1 albino mouse at 300 mg/kg after 4 hrs by rotarod test; assay type: toxicity, organism-based; parameters: dose 300 mg/kg, route intraperitoneal; conditions: in vivo
How it was run: (§2)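 CF-1 mice given 30, 100 or 300 mg/kg ip in 0.5% methylcellulose/water, examined at 0.5 and 4 h. Rotorod test: neurotoxicity is the inability to keep equilibrium on the rod for a given time. Value is the minimum dose giving motor impairment; a dash means none at 300 mg/kg.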

[5] = system: Mus musculus; test: Anticonvulsant activity in ip dosed CF1 albino mouse assessed as inhibition of subcutaneous pentylenetetrazole-induced electrical stimulus after 0.5 hr; assay type: functional; how it was run: as §1
[6] = system: Mus musculus; test: Anticonvulsant activity in ip dosed CF1 albino mouse assessed as inhibition of maximal electroshock-induced electrical stimulus after 0.5 hr; assay type: functional; how it was run: as §1
[7] = system: Mus musculus; test: Neurotoxicity in ip dosed CF1 albino mouse after 0.5 hr by rotarod test; assay type: toxicity, organism-based; conditions: in vivo; how it was run: as §2
[8] = system: Mus musculus; test: Anticonvulsant activity in ip dosed CF1 albino mouse assessed as inhibition of subcutaneous pentylenetetrazole-induced electrical stimulus at 300 mg/kg after 0.5 hr; assay type: functional, organism-based; parameters: dose 300 mg/kg; how it was run: as §1
[9] = system: Mus musculus; test: Anticonvulsant activity in ip dosed CF1 albino mouse assessed as inhibition of maximal electroshock-induced electrical stimulus at 300 mg/kg after 0.5 hr; assay type: functional, organism-based; parameters: dose 300 mg/kg; how it was run: as §1
[10] = system: Mus musculus; test: Neurotoxicity in ip dosed CF1 albino mouse at 300 mg/kg after 0.5 hr by rotarod test; assay type: toxicity, organism-based; parameters: dose 300 mg/kg, route intraperitoneal; conditions: in vivo; how it was run: as §2
[11] = system: Rattus norvegicus; test: Anticonvulsant activity in Sprague-Dawley rat assessed as protection against seizure at 30 mg/kg, po after 4 hrs by maximal electroshock test; assay type: functional
How it was run: (§3)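 Male Sprague–Dawley rats; compound suspended in 0.5% methylcellulose/water and given orally at a fixed 30 mg/kg, four rats per time point. MES test run at 0.25, 0.5, 1, 2 and 4 h after dosing, with motor impairment checked in parallel. Read-out: number of rats of four protected.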

[12] = system: Mus musculus; test: Anticonvulsant activity in ip dosed CF1 albino mouse assessed as inhibition of maximal electroshock-induced electrical stimulus after 4 hrs; assay type: functional; how it was run: as §1
[13] = system: Mus musculus; test: Neurotoxicity in ip dosed CF1 albino mouse after 4 hrs by rotarod test; assay type: toxicity, organism-based; conditions: in vivo; how it was run: as §2
[14] = system: Mus musculus; test: Anticonvulsant activity in ip dosed CF1 albino mouse assessed as inhibition of subcutaneous pentylenetetrazole-induced electrical stimulus after 4 hrs; assay type: functional; how it was run: as §1
[15] = system: Rattus norvegicus; test: Anticonvulsant activity in Sprague-Dawley rat assessed as protection against seizure at 30 mg/kg, po after 0.5 hr by maximal electroshock test; assay type: functional; how it was run: as §3
[16] = system: Rattus norvegicus; test: Anticonvulsant activity in Sprague-Dawley rat assessed as protection against seizure at 30 mg/kg, po after 2 hrs by maximal electroshock test; assay type: functional; how it was run: as §3
[17] = system: Rattus norvegicus; test: Anticonvulsant activity in Sprague-Dawley rat assessed as protection against seizure at 30 mg/kg, po after 1 hr by maximal electroshock test; assay type: functional; how it was run: as §3
[18] = system: Rattus norvegicus; test: Anticonvulsant activity in Sprague-Dawley rat assessed as protection against seizure at 30 mg/kg, po after 0.25 hr by maximal electroshock test; assay type: functional; how it was run: as §3
[19] = system: Rattus norvegicus; test: Anticonvulsant activity in Sprague-Dawley rat assessed as protection against seizure at 50 mg/kg, po after 0.5 hr by subcutaneous pentylenetetrazole test; assay type: functional
How it was run: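 Male Sprague–Dawley rats dosed orally at 50 mg/kg as a 0.5% methylcellulose/water suspension, four animals per time point. Convulsant given subcutaneously at 0.25, 0.5, 1, 2 and 4 h after dosing; rotorod motor impairment assessed in parallel. Read-out: number of rats of four protected.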

Structure (SMILES) | log K [1] | Activity [2] | Activity [3] | Activity [4] | Activity [5] [mg/kg] | Activity [6] [mg/kg] | Activity [7] [mg/kg] | Activity [8] | Activity [9] | Activity [10] | Activity [11] | Activity [12] [mg/kg] | Activity [13] [mg/kg] | Activity [14] [mg/kg] | Activity [15] | Activity [16] | Activity [17] [%] | Activity [18] | Activity [19]
O=C1C2CCCCC2C(=O)N1Nc1ccccc1Cl (stereo not drawn) | 2.162 | inactive | inactive | Not Active |  |  |  | inactive | inactive | Not Active |  |  |  |  |  |  |  |  | 
CCC1(C)CC(=O)N(Nc2ccc(Br)cc2)C1=O (stereo not drawn) | 2.024 |  | inactive | Not Active | 300 | 300 | 300 |  |  |  | 25% |  |  | 100 | 50% | 50% | 50 | 75% | 
CCC1(C)CC(=O)N(Nc2ccc(Cl)cc2)C1=O (stereo not drawn) | 2.201 | inactive | inactive |  | 300 | 100 | 100 |  |  |  | 25% |  | 300 |  |  |  | 25 | inactive | 
CC1(C)CC(=O)N(Nc2ccc(Cl)cc2)C1=O | 2.08 |  |  |  | 100 | 100 | 300 |  |  |  |  | 300 | 300 | 300 |  |  |  |  | 
CCCCC1(C)CC(=O)N(Nc2ccc(Cl)cc2)C1=O (stereo not drawn) | 2.638 | inactive | inactive | Not Active |  |  | 300 | inactive | inactive |  |  |  |  |  |  |  |  |  | 
O=C1C2CCCCC2C(=O)N1Nc1ccc(Cl)cc1 (stereo not drawn) | 2.224 | inactive | inactive | Not Active | 100 |  |  |  | inactive | Not Active |  |  |  |  |  |  |  |  | 
CCC1(C)CC(=O)N(Nc2ccccc2)C1=O (stereo not drawn) | 1.695 |  |  |  | 300 | 300 | 100 |  |  |  | inactive |  |  |  |  | inactive |  |  | inactive
CC1(C)CC(=O)N(Nc2ccc(Cl)cc2Cl)C1=O | 2.179 |  |  |  | 100 |  | 100 |  |  |  | inactive | 100 |  |  | inactive |  |  |  | inactive

Second part, led by results:

log K [1] | Structure (SMILES) | Activity [2] | Activity [3] | Activity [4] | Activity [5] [mg/kg] | Activity [6] [mg/kg] | Activity [7] [mg/kg] | Activity [8] | Activity [9] | Activity [10] | Activity [11] | Activity [12] [mg/kg] | Activity [13] [mg/kg] | Activity [14] [mg/kg] | Activity [15] | Activity [16] | Activity [17] [%] | Activity [18] | Activity [19]
1.876 | CC1(C)CC(=O)N(Nc2ccccc2Cl)C1=O | inactive | inactive | Not Active | 300 | 100 | 30 |  |  |  |  |  |  |  |  |  |  |  | 
2.403 | CCCC1(C)CC(=O)N(Nc2ccc(Br)cc2)C1=O (stereo not drawn) |  |  |  | 300 | 100 | 300 |  |  |  | inactive | 300 | 300 |  |  |  |  |  | 
2.896 | CCCCC1(C)CC(=O)N(Nc2ccc(Cl)cc2Cl)C1=O (stereo not drawn) | inactive | inactive | Not Active | 100 | 100 | 100 |  |  |  |  |  |  |  |  |  |  |  | 
1.999 | CCC1(CC)CC(=O)N(Nc2ccc(C)cc2)C1=O | inactive | inactive | Not Active |  | 300 | 100 | inactive |  |  |  |  |  |  |  |  |  |  | 
2.425 | O=C1C2CCCCC2C(=O)N1Nc1ccc(Cl)cc1Cl (stereo not drawn) | inactive |  |  |  |  | 300 | inactive |  |  |  | 100 | 300 |  |  |  |  |  | 
